Assay results reported in ChEMBL document CHEMBL1145391, “C-3 alkyl/arylalkyl-2,3-dideoxy hex-2-enopyranosides as antitubercular agents: synthesis, biological evaluation, and QSAR study” (J Med Chem, 2007).
In brackets after ≈: the same amount, converted by molar mass. Activity calls are given as the source filed them. The calls are words filed in the database; no cut-off is given here.

Assays:
[1] = test system: Mycobacterium tuberculosis; experiment: Antitubercular activity against Mycobacterium tuberculosis H37Rv at 50 ug/mL by agar dilution assay; type: functional, organism-based
[2] = test system: Mycobacterium tuberculosis; experiment: Antitubercular activity against Mycobacterium tuberculosis H37Rv by agar dilution assay; type: functional
Summary of the method: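 Compounds 2-fold serially diluted into 7H10 agar tubes. H37Rv inoculum taken from fresh Lowenstein-Jensen slants, adjusted to 1 mg/mL wet weight in 0.05% Tween 80 saline, then diluted 10^-2 (about 10⁷ cfu/mL) and spotted onto the agar. Incubated at 37 °C; final read at 30 days. MIC is the lowest concentration giving complete growth inhibition per spot. Ofloxacin was the standard.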

Vero [3] = experiment: Cytotoxicity against Vero cells at 25 ug/mL after 72 hrs by MTT assay; type: cell-based; conditions: chlorocebus sabaeus
Summary of the method: (§1)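 VERO cells (from ATCC, maintained in-house) were seeded and grown at 37 °C in 5% CO₂/95% air. They were then exposed to the compound at 25, 50 and 100 µg/mL for 72 h.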

J774.A1 [4] = experiment: Cytotoxicity against mouse […] cells at 12.5 ug/mL; type: cell-based
J774.A1 [5] = experiment: Cytotoxicity against mouse […] cells at 25 ug/mL; type: cell-based
J774.A1 [6] = experiment: Cytotoxicity against mouse […] cells at 50 ug/mL; type: cell-based
Vero [7] = experiment: Cytotoxicity against Vero cells at 100 ug/mL after 72 hrs by MTT assay; type: cell-based; conditions: chlorocebus sabaeus; summary of the method: as §1

| SMILES | MIC [2] [µg/mL] | other results |
| --- | --- | --- |
| CC(C)O[C@@H]1C=C([C@H](O)c2ccc(C#N)cc2)[C@H](O)[C@@H](COC(=O)C(C)(C)C)O1 | – | Activity [1]: inactive |
| CCCCCCCCC[C@@H](O)C1=C[C@@H](OC(C)C)O[C@H](COC(=O)c2ccc([N+](=O)[O-])cc2)[C@H]1O | 25 (≈ 50.6 µM) | – |
| CC(C)O[C@@H]1C=C([C@H](O)c2cccc([N+](=O)[O-])c2)C(=O)[C@@H](COC(=O)C(C)(C)C)O1 | 50 (≈ 119 µM) | – |
| CC(C)O[C@@H]1C=C([C@H](O)c2ccc(F)cc2)C(=O)[C@@H](COC(=O)C(C)(C)C)O1 | – | Activity [1]: inactive |
| CC(C)O[C@@H]1C=C([C@H](O)c2ccc(C(F)(F)F)cc2)[C@H](O)[C@@H](COC(=O)c2ccc([N+](=O)[O-])cc2)O1 | 25 (≈ 48.9 µM) | – |
| CC(C)O[C@@H]1C=C([C@H](O)c2ccccc2[N+](=O)[O-])[C@H](O)[C@@H](COC(=O)C(C)(C)C)O1 | 25 (≈ 59 µM) | – |
| CC(C)O[C@@H]1C=C([C@H](O)c2ccc(F)cc2)[C@H](O)[C@@H](COC(=O)C(C)(C)C)O1 | 25 (≈ 63.1 µM) | – |
| CC(C)O[C@@H]1C=C([C@H](O)c2ccc([N+](=O)[O-])cc2)[C@H](O)[C@@H](COC(=O)C(C)(C)C)O1 | – | Activity [1]: inactive |
| CCCCCCCCC[C@@H](O)C1=C[C@@H](OC(C)C)O[C@H](COC(=O)c2ccc([N+](=O)[O-])cc2)C1=O | 25 (≈ 50.9 µM) | – |
| CC(C)O[C@@H]1C=C([C@H](O)c2ccc(C(F)(F)F)cc2)[C@H](O)[C@@H](COC(=O)C(C)(C)C)O1 | 25 (≈ 56 µM) | – |
| CCC[C@@H](O)C1=C[C@@H](OC(C)C)O[C@H](COC(=O)c2ccc([N+](=O)[O-])cc2)C1=O | 25 (≈ 61.4 µM) | – |
| CC(C)O[C@@H]1C=C([C@H](O)c2ccc(C#N)cc2)C(=O)[C@@H](COC(=O)c2ccc([N+](=O)[O-])cc2)O1 | 25 (≈ 53.6 µM) | – |
| CC(=O)OC[C@H]1O[C@H](OC(C)C)C=C([C@H](O)c2ccc([N+](=O)[O-])cc2)C1=O | 1.56 (≈ 4.11 µM) | Activity (Vero [3]): Toxic; Activity (J774.A1 [4]): Non-toxic; Activity (J774.A1 [5]): Non-toxic; Activity (J774.A1 [6]): Non-toxic |
| CC(C)O[C@@H]1C=C([C@H](O)c2cccc([N+](=O)[O-])c2)[C@H](O)[C@@H](COC(=O)C(C)(C)C)O1 | 25 (≈ 59 µM) | – |
| CCCCCCCCC[C@@H](O)C1=C[C@@H](OC(C)C)O[C@H](COC(=O)C(C)(C)C)C1=O | 6.25 (≈ 14.7 µM) | Activity (Vero [3]): Toxic; Activity (J774.A1 [4]): Non-toxic; Activity (J774.A1 [5]): Non-toxic; Activity (J774.A1 [6]): Non-toxic |
| CC(C)O[C@@H]1C=C([C@H](O)c2ccc([N+](=O)[O-])cc2)[C@H](O)[C@@H](COC(=O)c2ccc([N+](=O)[O-])cc2)O1 | 25 (≈ 51.2 µM) | – |
| CC(=O)OC[C@H]1O[C@H](OC(C)C)C=C([C@H](O)c2ccc([N+](=O)[O-])cc2)[C@@H]1O | 25 (≈ 65.6 µM) | – |
| CCCCCCCCC[C@@H](O)C1=C[C@@H](OC(C)C)O[C@H](COC(=O)C(C)(C)C)[C@H]1O | 1.56 (≈ 3.64 µM) | Activity (Vero [3]): Toxic; Activity (J774.A1 [4]): Non-toxic; Activity (J774.A1 [5]): Non-toxic; Activity (J774.A1 [6]): Non-toxic |
| CC(C)O[C@@H]1C=C([C@H](O)c2ccc(F)cc2)C(=O)[C@@H](COC(=O)c2ccc([N+](=O)[O-])cc2)O1 | 25 (≈ 54.4 µM) | – |
| CC(C)O[C@@H]1C=C([C@H](O)c2ccc(C(F)(F)F)cc2)C(=O)[C@@H](COC(=O)C(C)(C)C)O1 | 50 (≈ 112 µM) | – |
| CCC[C@@H](O)C1=C[C@@H](OC(C)C)O[C@H](COC(=O)C(C)(C)C)C1=O | 25 (≈ 73 µM) | – |
| CC(C)O[C@@H]1C=C([C@H](O)c2ccc(C#N)cc2)C(=O)[C@@H](COC(=O)C(C)(C)C)O1 | 3.12 (≈ 7.77 µM) | Activity (Vero [7]): Non-toxic; Activity (J774.A1 [4]): Non-toxic; Activity (J774.A1 [5]): Non-toxic; Activity (J774.A1 [6]): Non-toxic |
| CC(C)O[C@@H]1C=C([C@H](O)c2ccc([N+](=O)[O-])cc2)C(=O)[C@@H](COC(=O)c2ccc([N+](=O)[O-])cc2)O1 | 25 (≈ 51.4 µM) | – |
| CC(C)O[C@@H]1C=C([C@H](O)c2ccccc2[N+](=O)[O-])C(=O)[C@@H](COC(=O)C(C)(C)C)O1 | 50 (≈ 119 µM) | – |
| CC(C)O[C@@H]1C=C([C@H](O)c2ccc([N+](=O)[O-])cc2)C(=O)[C@@H](COC(=O)C(C)(C)C)O1 | 50 (≈ 119 µM) | – |
| CC(C)O[C@@H]1C=C([C@H](O)c2ccc(C(F)(F)F)cc2)C(=O)[C@@H](COC(=O)c2ccc([N+](=O)[O-])cc2)O1 | 25 (≈ 49.1 µM) | – |
